Measurements published in ChEMBL document CHEMBL1144667 (2008).
The source made the active and inactive calls. Residues, ends and D or L forms follow the SMILES beside them.

How the values were obtained:
Mus musculus [1] = experiment: Antinociceptive effect in Swiss albino mouse assessed as reduction in acetic acid-induced writhing responses at 30 mg/kg, po
Mus musculus [2] = experiment: Decrease in body temperature in icv dosed Swiss albino mouse after 4 hrs; assay type: functional
Method in brief: (§1)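 icv doses 30 ng–3 µg (10 µL/mouse) in male Swiss albino CD1 mice; body temperature followed over 240 min. Mean body temperature over 4 h = AUC of time–response curve per mouse ÷ 240 min; ED35 = dose giving 35 °C mean over 4 h. 8 mice/group, mean ± SEM vs saline.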

Mus musculus [3] = experiment: Decrease in body temperature in iv dosed Swiss albino mouse; assay type: functional, organism-based
Method in brief: (§2)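 Body temperature tracked over time after i.v. injection (10 mL/kg) in male Swiss albino CD1 mice (20–22 g); 6–8 mice/group, mean ± SEM vs saline; two-way repeated-measures ANOVA.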

Mus musculus [4] = experiment: Decrease in body temperature in Swiss albino mouse at 3 ug, icv after 90 mins; assay type: functional, organism-based
Method in brief: as §1

Mus musculus [5] = experiment: Analgesic activity in iv dosed Swiss Albino mouse assessed as inhibition of acetic acid-induced writhing responses; assay type: functional, organism-based
Method in brief: (§3)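 Male Swiss albino CD1 mice (20–22 g); i.v. dosing 10 mL/kg, 15 min before i.p. 0.5% acetic acid; mice placed singly in large beakers, stretches counted over 5 min starting 5 min after acid. Dose–response plus time course at 0.3 mg/kg; 8–18 mice/group, mean ± SEM vs saline.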

Mus musculus [6] = experiment: Decrease in body temperature in Swiss albino mouse at 1 mg/kg, iv; assay type: functional, organism-based; set-up: dose 1 mg/kg; conditions: TDE = time-dependent effect
Method in brief: as §2

Mus musculus [7] = experiment: Decrease in body temperature in sc dosed Swiss albino mouse; assay type: functional, organism-based
Method in brief: (§4)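 Male Swiss albino CD1 mice injected s.c. (10 mL/kg); body temperature followed over time to beyond 3 h; 8–10 mice/group, mean ± SEM vs saline; two-way repeated-measures ANOVA.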

Mus musculus [8] = experiment: Decrease in body temperature in Swiss albino mouse at 3 ug, icv after 4 hrs relative to control; assay type: functional, organism-based
Method in brief: as §1

Mus musculus [9] = experiment: Antinociceptive effect in Swiss albino mouse assessed as reduction in paw licking latency between 300 ng to 3 ug, icv by hot plate test; assay type: functional, organism-based
Method in brief: (§5)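 Hot plate at 55 ± 0.5 °C, male Swiss albino CD1 mice confined by plastic cylinder, tested 20 min after icv injection (10 µL/mouse; Haley–McCormick method); paw licking and jump latencies recorded, 240 s cutoff, each mouse tested once. Levocabastine 1350 pmol icv alone or co-given with 300 ng agonist. 6–9 mice/group, mean ± SEM vs saline.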

Mus musculus [10] = experiment: Antinociceptive effect in Swiss albino mouse assessed as reduction in jump latency at 300 ng, icv after 20 mins by hot plate test; assay type: functional, organism-based
Method in brief: as §5

Mus musculus [11] = experiment: Decrease in body temperature in Swiss albino mouse at 10 mg/kg, sc; assay type: functional, organism-based; set-up: dose 10 mg/kg; conditions: TDE = time-dependent effect
Method in brief: as §4

Mus musculus [12] = experiment: Decrease in body temperature in Swiss albino mouse at 100 ng, icv after 30 mins; assay type: functional, organism-based
Method in brief: as §1

Mus musculus [13] = experiment: Antinociceptive effect in Swiss albino mouse assessed as reduction in jump latency at 1350 pmol, icv after 20 mins by hot plate test; assay type: functional, organism-based; conditions: in the assay text read “300 ng” for “1350 pmol”
Method in brief: as §5

Mus musculus [14] = experiment: Decrease in body temperature in Swiss albino mouse at 1 mg/kg, sc; assay type: functional, organism-based; set-up: dose 1 mg/kg; conditions: TDE = time-dependent effect
Method in brief: as §4

Mus musculus [15] = experiment: Decrease in body temperature in Swiss albino mouse at 3 mg/kg, iv; assay type: functional, organism-based; set-up: dose 3 mg/kg; conditions: TDE = time-dependent effect
Method in brief: as §2

Mus musculus [16] = experiment: Analgesic activity in Swiss Albino mouse assessed as inhibition of acetic acid-induced writhing responses at 0.3 mg/kg, iv; assay type: functional, organism-based; set-up: dose 0.3 mg/kg
Method in brief: as §3

Mus musculus [17] = experiment: Antinociceptive effect in icv dosed Swiss albino mouse assessed as reduction in acetic acid-induced writhing responses at 1 mg/kg, sc to 10 mg/kg, sc; assay type: functional, organism-based; conditions: in the assay text read “Swiss albino mouse” for “icv dosed Swiss albino mouse”
Method in brief: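 Writhing in male Swiss albino CD1 mice: s.c. dosing 1–10 mg/kg (10 mL/kg) 15 min before i.p. 0.5% acetic acid; stretches counted over 5 min starting 5 min after acid. 6–8 mice/group, mean ± SEM vs saline.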

Mus musculus [18] = experiment: Antinociceptive effect in Swiss albino mouse assessed as reduction in jump latency between 300 ng to 3 ug, icv by hot plate test; assay type: functional, organism-based
Method in brief: as §5

[19] = target: Neurotensin receptor type 1 (Rattus norvegicus) (UniProt P20789); experiment: Binding affinity at rat NTS1 receptor
Neurotensin receptor type 1 (Rattus norvegicus), sequence (P20789 whole entry): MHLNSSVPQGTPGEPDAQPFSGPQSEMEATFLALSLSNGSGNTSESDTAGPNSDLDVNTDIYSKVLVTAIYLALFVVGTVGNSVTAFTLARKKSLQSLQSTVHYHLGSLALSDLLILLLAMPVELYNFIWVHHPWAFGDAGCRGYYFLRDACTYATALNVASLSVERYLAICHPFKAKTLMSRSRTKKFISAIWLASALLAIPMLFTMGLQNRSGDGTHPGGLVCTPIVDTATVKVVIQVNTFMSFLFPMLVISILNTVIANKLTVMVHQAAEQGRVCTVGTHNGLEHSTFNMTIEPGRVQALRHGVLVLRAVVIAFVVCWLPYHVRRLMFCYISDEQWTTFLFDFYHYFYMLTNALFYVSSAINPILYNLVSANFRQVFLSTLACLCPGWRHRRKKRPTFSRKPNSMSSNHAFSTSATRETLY

CC[C@H](C)[C@@H]1NC(=O)[C@H](Cc2ccc(O)cc2)NC(=O)[C@@H]2CCCN2C(=O)[C@H](CCCCN)NC(=O)[C@H](CCCCN)NC(=O)[C@H](CC(C)C)NC(=O)[C@H]([C@@H](C)CC)NC(=O)[C@H](Cc2ccc(O)cc2)NC(=O)[C@@H]2CCCN2C(=O)[C@H](CCCCN)NC(=O)[C@H](CCCCN)NC(=O)[C@H](CC(C)C)NC1=O (cyclo(ILKKPYILKKPY))
Activity (Mus musculus [1]): Active
ED35 (Mus musculus [2]): 300 ng
Activity (Mus musculus [3]): Dose-dependent effect
Activity (Mus musculus [4]): Active
Activity (Mus musculus [5]): Dose-dependent effect
Activity (Mus musculus [6]): tde
Activity (Mus musculus [7]): Dose-dependent effect
Activity (Mus musculus [8]): Active
Activity (Mus musculus [9]): Dose-dependent effect
Activity (Mus musculus [10]): Active
Activity (Mus musculus [11]): tde
Activity (Mus musculus [12]): Active
Activity (Mus musculus [13]): Active
Activity (Mus musculus [14]): tde
Activity (Mus musculus [15]): tde
Activity (Mus musculus [16]): Active
Activity (Mus musculus [17]): Dose-dependent effect
Activity (Mus musculus [18]): Dose-dependent effect

CCC(C)[C@H](NC(=O)[C@H](Cc1ccc(O)cc1)NC(=O)[C@@H]1CCCN1C(=O)[C@H](CCCNC(=N)N)NC(=O)[C@@H](N)CCCNC(=N)N)C(=O)N[C@@H](CC(C)C)C(=O)O (single isomer, unassigned)
Activity [19]: 0.16 nmol
